≈ marks a conversion by molar mass, not a printed value.
How the values were obtained:
Assay type in all cases: functional
Rhizoctonia solani = assay: Antifungal activity against Rhizoctonia solani after 48 to 72 hr by agar dilution method
Summary of the method: (§1)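 Agar dilution MIC on field-isolate phytopathogens. Compound in DMSO added to molten potato dextrose agar at 0.25-128 μg/mL (2-fold serial dilution). Inocula were 5 mm mycelial disks cut from actively growing colony margins after 3-7 days at 20-25 C. Plates were incubated at 20-25 C for 24-72 h. MIC is the lowest concentration giving complete growth inhibition versus a no-compound control. Run three times.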

Candida albicans [1] = assay: Antifungal activity against Candida albicans ATCC 10231 after 48 to 72 hr by agar dilution method
Botrytis cinerea [2] = assay: Antifungal activity against Botryotinia fuckeliana after 48 to 72 hr by agar dilution method; summary of the method: as §1
Fusarium oxysporum = assay: Antifungal activity against Fusarium oxysporum after 48 to 72 hr by agar dilution method; summary of the method: as §1
Pyricularia grisea [3] = assay: Antifungal activity against Magnaporthe grisea infected compound pre-treated rice plant seedlings assessed as rice blast disease control efficacy at 11 ug/mL under greenhouse conditions
Summary of the method: (§2)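 Rice seedlings at third-leaf stage sprayed to runoff with compound in 1% Tween 20 (water/DMSO 99:1), left 24 h, then sprayed with M. grisea spores (5 × 10^5 spores/mL). Greenhouse; randomized complete block, three replicates; % control = 100×[(A−B)/A] from infected leaf area versus Tween 20/1% DMSO controls.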

Globisporangium ultimum = assay: Antifungal activity against Pythium ultimum after 48 to 72 hr by agar dilution method; summary of the method: as §1
Corticium [4] = assay: Antifungal activity against Corticium sasaki infected compound pre-treated rice plant seedlings through soil application of fungus assessed as rice sheath blight disease control efficacy at 100 ug/mL under greenhouse conditions
Summary of the method: (§3)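 Rice seedlings were sprayed to runoff with compound in 1% Tween 20 containing 1% DMSO; controls got Tween 20 with 1% DMSO. After 24 h, fourth-leaf-stage plants were inoculated by adding 7-day-old C. sasaki cultures to the soil. Infected sheath area was scored. Three replicates in randomized complete blocks; % control = 100 × (A−B)/A against the Tween-only control.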

Phytophthora infestans [5] = assay: Antifungal activity against Phytophthora infestans infected compound pre-treated tomato plant seedlings assessed as tomato late blight disease control efficacy at 33 ug/mL measured after 2 days under greenhouse conditions
Summary of the method: (§4)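 Tomato seedlings at second-leaf stage sprayed to runoff with compound in 1% Tween 20 (water/DMSO 99:1), left 24 h, then sprayed with P. infestans zoospore suspension (5 × 10^4 sporangia/mL). Held 1 day at 20 C, 100% RH, then 2 days in growth chamber. Three replicates, randomized blocks; % control from infected area versus Tween 20/1% DMSO controls.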

Colletotrichum lagenaria = assay: Antifungal activity against Colletotrichum lagenaria after 48 to 72 hr by agar dilution method; summary of the method: as §1
Cryptococcus neoformans = assay: Antifungal activity against Cryptococcus neoformans ATCC 36556 after 48 to 72 hr […]
Phytophthora infestans [6] = assay: Antifungal activity against Phytophthora infestans after 48 to 72 hr by agar dilution method
Summary of the method: (§5)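 Agar dilution: DMSO stock added to molten medium (potato dextrose agar, or V-8 juice agar) at 0.25–128 μg/mL, 2-fold series. Inoculum was 5 mm mycelial disks from actively growing colony margins pre-grown 3–7 days at 20–25 C. Plates incubated 20–25 C for 24–72 h. MIC = lowest concentration giving complete growth inhibition versus compound-free plate; three repeats.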

Pichia kudriavzevii = assay: Antifungal activity against Pichia kudriavzevii ATCC 42720 after 48 to 72 hr by agar dilution method
Clavispora lusitaniae = assay: Antifungal activity against Clavispora lusitaniae ATCC 6258 after 48 to 72 hr by agar dilution method
Botrytis cinerea [7] = assay: Antifungal activity against Botryotinia fuckeliana infected in compound pre-treated tomato plant seedlings assessed as tomato gray mold disease control efficacy at 33 ug/mL measured 3 days post fungus inoculation under greenhouse conditions
Summary of the method: (§6)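 Tomato seedlings were sprayed to runoff with compound in 1% Tween 20 containing 1% DMSO; controls got Tween 20 with 1% DMSO. After 24 h, second-leaf-stage plants were sprayed with B. cinerea spores (10^6/mL) and kept dark at 20 C, 100% RH. Infected leaf area was scored 3 days post-inoculation. Three replicates in randomized complete blocks; % control = 100 × (A−B)/A against the Tween-only control.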

Pyricularia grisea [8] = assay: Antifungal activity against Magnaporthe grisea infected compound pre-treated rice plant seedlings assessed as rice blast disease control efficacy at 33 ug/mL under greenhouse conditions; summary of the method: as §2
Puccinia recondita [9] = assay: Antifungal activity against Puccinia recondita infected compound pre-treated wheat plant seedlings assessed as wheat leaf rust disease control efficacy at 100 ug/mL under greenhouse conditions
Summary of the method: (§7)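 Greenhouse protective assay. Seedlings were sprayed to runoff with compound in 1% Tween 20 containing 1% DMSO; controls got Tween 20 with 1% DMSO. Plants stood 24 h before pathogen inoculation. Infected leaf area was scored. Three replicates in randomized complete blocks; % control = 100 × (A−B)/A against the Tween-only control; means compared by LSD at P = 0.05.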

Blumeria hordei [10] = assay: Antifungal activity against Blumeria graminis f. sp. hordei infected compound pre-treated barley plant seedlings assessed as barley powdery mildew disease control efficacy at 33 ug/mL under greenhouse conditions; summary of the method: as §7
Blumeria hordei [11] = assay: Antifungal activity against Blumeria graminis f. sp. hordei infected compound pre-treated barley plant seedlings assessed as barley powdery mildew disease control efficacy at 11 ug/mL under greenhouse conditions; summary of the method: as §7
Alternaria kikuchiana = assay: Antifungal activity against Alternaria kikuchiana after 48 to 72 hr by agar dilution method; summary of the method: as §1
Botrytis cinerea [12] = assay: Antifungal activity against Botryotinia fuckeliana infected in compound pre-treated tomato plant seedlings assessed as tomato gray mold disease control efficacy at 11 ug/mL measured 3 days post fungus inoculation under greenhouse conditions; summary of the method: as §6
Corticium [13] = assay: Antifungal activity against Corticium sasaki infected compound pre-treated rice plant seedlings through soil application of fungus assessed as rice sheath blight disease control efficacy at 11 ug/mL under greenhouse conditions; summary of the method: as §3
Candida tropicalis = assay: Antifungal activity against Candida tropicalis ATCC 13803 after 48 to 72 hr by agar dilution method
Pyricularia grisea [14] = assay: Antifungal activity against Magnaporthe grisea after 48 to 72 hr by agar dilution method; summary of the method: as §5
Botrytis cinerea [15] = assay: Antifungal activity against Botryotinia fuckeliana infected in compound pre-treated tomato plant seedlings assessed as tomato gray mold disease control efficacy at 100 ug/mL measured 3 days post fungus inoculation under greenhouse conditions; summary of the method: as §6
Puccinia recondita [16] = assay: Antifungal activity against Puccinia recondita infected compound pre-treated wheat plant seedlings assessed as wheat leaf rust disease control efficacy at 11 ug/mL under greenhouse conditions; summary of the method: as §7
Candida albicans [17] = assay: Antifungal activity against Candida albicans isolate A207 after 48 to 72 hr by agar dilution method
Blumeria hordei [18] = assay: Antifungal activity against Blumeria graminis f. sp. hordei infected compound pre-treated barley plant seedlings assessed as barley powdery mildew disease control efficacy at 100 ug/mL under greenhouse conditions
Summary of the method: (§8)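 Barley or wheat seedlings sprayed to runoff with compound in 1% Tween 20 containing water/DMSO (99:1); controls got Tween 20 with 1% DMSO; left 24 h before inoculation; greenhouse. Pots in randomized complete block, three replicates; infected leaf area averaged and converted to % control = 100×[(A−B)/A] versus Tween-only plants.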

Corticium [19] = assay: Antifungal activity against Corticium sasaki infected compound pre-treated rice plant seedlings through soil application of fungus assessed as rice sheath blight disease control efficacy at 33 ug/mL under greenhouse conditions; summary of the method: as §3
Phytophthora infestans [20] = assay: Antifungal activity against Phytophthora infestans infected compound pre-treated tomato plant seedlings assessed as tomato late blight disease control efficacy at 100 ug/mL measured after 2 days under greenhouse conditions; summary of the method: as §4
Phytophthora infestans [21] = assay: Antifungal activity against Phytophthora infestans infected compound pre-treated tomato plant seedlings assessed as tomato late blight disease control efficacy at 11 ug/mL measured after 2 days under greenhouse conditions; summary of the method: as §4
Pyricularia grisea [22] = assay: Antifungal activity against Magnaporthe grisea infected compound pre-treated rice plant seedlings assessed as rice blast disease control efficacy at 100 ug/mL under greenhouse conditions; summary of the method: as §2
Puccinia recondita [23] = assay: Antifungal activity against Puccinia recondita infected compound pre-treated wheat plant seedlings assessed as wheat leaf rust disease control efficacy at 33 ug/mL under greenhouse conditions; summary of the method: as §7
Botrytis cinerea [24] = assay: Antifungal activity against Botryotinia fuckeliana infected in compound pre-treated tomato plant seedlings assessed as tomato gray mold disease control efficacy at 50 ug/mL measured 3 days post fungus inoculation under greenhouse conditions
Botrytis cinerea [25] = assay: Antifungal activity against Botryotinia fuckeliana infected in compound pre-treated tomato plant seedlings assessed as tomato gray mold disease control efficacy at 5 ug/mL measured 3 days post fungus inoculation under greenhouse conditions
Phytophthora infestans [26] = assay: Antifungal activity against Phytophthora infestans infected compound pre-treated tomato plant seedlings assessed as tomato late blight disease control efficacy at 2 ug/mL measured after 2 days under greenhouse conditions; summary of the method: as §4
Phytophthora infestans [27] = assay: Antifungal activity against Phytophthora infestans infected compound pre-treated tomato plant seedlings assessed as tomato late blight disease control efficacy at 10 ug/mL measured after 2 days under greenhouse conditions; summary of the method: as §4
Puccinia recondita [28] = assay: Antifungal activity against Puccinia recondita infected compound pre-treated wheat plant seedlings assessed as wheat leaf rust disease control efficacy at 50 ug/mL under greenhouse conditions; summary of the method: as §8
Puccinia recondita [29] = assay: Antifungal activity against Puccinia recondita infected compound pre-treated wheat plant seedlings assessed as wheat leaf rust disease control efficacy at 20 ug/mL under greenhouse conditions; summary of the method: as §8
Phytophthora infestans [30] = assay: Antifungal activity against Phytophthora infestans infected compound pre-treated tomato plant seedlings assessed as tomato late blight disease control efficacy at 50 ug/mL measured after 2 days under greenhouse conditions; summary of the method: as §4
Blumeria hordei [31] = assay: Antifungal activity against Blumeria graminis f. sp. hordei infected compound pre-treated barley plant seedlings assessed as barley powdery mildew disease control efficacy at 1 ug/mL under greenhouse conditions; summary of the method: as §8
Corticium [32] = assay: Antifungal activity against Corticium sasaki infected compound pre-treated rice plant seedlings through soil application of fungus assessed as rice sheath blight disease control efficacy at 50 ug/mL under greenhouse conditions
Summary of the method: (§9)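 Rice seedlings at fourth-leaf stage sprayed to runoff with compound in 1% Tween 20 (water/DMSO 99:1), left 24 h, then inoculated by adding 7-day-old C. sasaki cultures to soil. Greenhouse; three replicates, randomized complete block; % control = 100×[(A−B)/A] from infected sheath area relative to Tween 20/1% DMSO-treated plants.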

Corticium [33] = assay: Antifungal activity against Corticium sasaki infected compound pre-treated rice plant seedlings through soil application of fungus assessed as rice sheath blight disease control efficacy at 5 ug/mL under greenhouse conditions; summary of the method: as §9

Molecule `C/C=C(\C)C(=O)OC[C@]1(O)[C@H]2C[C@H]2[C@]2(C)[C@@H]3CC4=C5[C@H](/C(=C(/C)C(=O)OC)C(=O)[C@H](O)[C@@]5(C)[C@@H]5C[C@H]45)[C@@]34OC(=O)C(COC(C)=O)=C4C[C@@H]12` has an MIC (Rhizoctonia solani) of 16 mg/L (≈ 23.6 µM), an MIC (Candida albicans [1]) of 64 mg/L (≈ 94.6 µM) and an MIC (Botrytis cinerea [2]) of 8 mg/L (≈ 11.8 µM). For the same molecule, the MIC (Fusarium oxysporum) was 16 mg/L (≈ 23.6 µM), the Efficacy (Pyricularia grisea [3]) was 67% and the MIC (Globisporangium ultimum) was 1 mg/L (≈ 1.48 µM). For the same molecule, the Efficacy (Corticium [4]) was 69%, the Efficacy (Phytophthora infestans [5]) was 91% and the MIC (Colletotrichum lagenaria) was 8 mg/L (≈ 11.8 µM). It also gave an MIC (Cryptococcus neoformans) of 16 mg/L (≈ 23.6 µM), an MIC (Phytophthora infestans [6]) of 32 mg/L (≈ 47.3 µM) and an MIC (Pichia kudriavzevii) of 128 mg/L (≈ 189 µM). The MIC (Clavispora lusitaniae) was 128 mg/L (≈ 189 µM), the Efficacy (Botrytis cinerea [7]) was 14% and the Efficacy (Pyricularia grisea [8]) was 50%. For the same molecule, the Efficacy (Puccinia recondita [9]) was 100%, the Efficacy (Blumeria hordei [10]) was 0% and the Efficacy (Blumeria hordei [11]) was 0%. The MIC (Alternaria kikuchiana) was 8 mg/L (≈ 11.8 µM), the Efficacy (Botrytis cinerea [12]) was 7.2% and the Efficacy (Corticium [13]) was 50%. For the same molecule, the MIC (Candida tropicalis) was over 128 mg/L, the MIC (Pyricularia grisea [14]) was 4 mg/L (≈ 5.91 µM) and the Efficacy (Botrytis cinerea [15]) was 36%. It also gave an Efficacy (Puccinia recondita [16]) of 80%, an MIC (Candida albicans [17]) of 8 mg/L (≈ 11.8 µM) and an Efficacy (Blumeria hordei [18]) of 17%. For the same molecule, the Efficacy (Corticium [19]) was 50%, the Efficacy (Phytophthora infestans [20]) was 93% and the Efficacy (Phytophthora infestans [21]) was 29%. The Efficacy (Pyricularia grisea [22]) was 72% and the Efficacy (Puccinia recondita [23]) was 87%.

For `N#Cc1c[nH]cc1-c1cccc2c1OC(F)(F)O2` [FLUDIOXONIL], the Efficacy (Botrytis cinerea [24]) was 100% and the Efficacy (Botrytis cinerea [25]) was 82%.

`COc1ccc(C(=CC(=O)N2CCOCC2)c2ccc(Cl)cc2)cc1OC` [DIMETHOMORPH] showed an Efficacy (Phytophthora infestans [26]) of 64% and an Efficacy (Phytophthora infestans [27]) of 100%.

Molecule `CC1=C(C(=O)Nc2ccccc2)SCCO1` [CARBOXIN] has an Efficacy (Puccinia recondita [28]) of 100% and an Efficacy (Puccinia recondita [29]) of 43%.

`N#Cc1c(Cl)c(Cl)c(Cl)c(C#N)c1Cl` [CHLOROTHALONIL] was tested, and the Efficacy (Phytophthora infestans [30]) was 94% and the Efficacy (Phytophthora infestans [20]) was 100%.

For `CCCCNC(=O)n1c(NC(=O)OC)nc2ccccc21` [BENOMYL], the Efficacy (Blumeria hordei [31]) was 90% and the Efficacy (Blumeria hordei [18]) was 100%.

For `OCC1=C[C@H](N[C@H]2C[C@H](CO)[C@@H](O[C@@H]3O[C@H](CO)[C@@H](O)[C@H](O)[C@H]3O)[C@H](O)[C@H]2O)[C@H](O)[C@@H](O)[C@@H]1O` [VALIDAMYCIN], the Efficacy (Corticium [32]) was 100% and the Efficacy (Corticium [33]) was 75%.

— ChEMBL document CHEMBL3045045, “Antifungal activity of CHE-23C, a dimeric sesquiterpene from Chloranthus henryi” (2009)
